Structures are written as SMILES.

The test concerns E. coli BW25113 ΔtolC growth inhibition, OD615. Description: growth inhibitors of E. coli tolC mutant, dose response, strain BW25113 ΔtolC::kan (AID 617). In short, it runs like this: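 System: E. coli BW25113 ΔtolC::kan bacteria. Amount: 1:1000 diluted subculture inoculum. Medium: LB broth supplemented with kanamycin at 50 µg/mL. Compound dosing: serial dilution series of compound. Schedule: 20 h exposure at 37 °C. Detection: OD615. Measure: IC50 of bacterial growth inhibition. Benchmarks: chloramphenicol control, 30 µM final.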
For `O=C(Nc1nc(-c2ccccn2)cs1)c1ccc(Cl)s1`, the IC50 (commonly the concentration at which inhibition is half-maximal) is 0.13 µM.

In the case of `c1ccc(-c2oc3ncnc(NCCCn4ccnc4)c3c2-c2ccccc2)cc1`, the IC50 is 6.05 µM.

As for `OCCn1c(-c2ccc3c(c2)OCO3)csc1=Nc1ccccc1`, the IC50 was 23.5 µM.

In the case of `Cc1ccc(S(=O)(=O)NCCSc2nnnn2-c2cc(C)ccc2C)cc1`, the IC50 is 13.4 µM.

As to `COc1ccc(-c2[nH]ncc2Oc2ccccc2OC)c(O)c1`, the IC50 was 10.5 µM.

Regarding `Cc1cc(C)nc(-n2nc(C)cc2Nc2ccccc2)n1`, the IC50 is 2.65 µM.

With `COc1ccc(-c2cc(C(=O)N3CCc4ccccc4C3)no2)cc1OC`, the half-maximal inhibitory concentration (IC50) is 16.6 µM.

Take `CC(C)C(c1nnnn1C1CCCC1)N1c2ccccc2CC1C` (configuration not stated): the IC50 was 20.8 µM.

For `COc1ccc(C(=O)Nc2nc(-c3cccs3)cs2)cc1`, the IC50 was 8.14 µM.

`O=c1n(Cc2ccccc2)c2cc(Cl)cnc2n1Cc1ccccc1`: the IC50 was 10.2 µM.

As for `CC1=CC(C)(C)N(C(=O)CSc2nnc(-c3ccccc3)o2)c2ccc(C)cc21`, the IC50 is 16.3 µM.

For `O=C(Nc1ccc(N2CCN(C(=O)c3ccco3)CC2)c(Cl)c1)c1c(F)c(F)c(F)c(F)c1F`, the IC50 was 3.96 µM.

As for `CCOC(=O)c1csc(Nc2nc3ccc(F)cc3s2)n1`, the IC50 was 5.89 µM.

Regarding `Cc1cc(NC(=O)C2CCCCC2)nc2c1c(=O)oc1ccccc12`, the IC50 is 11.5 µM.

In the case of `COc1ccc(OC)c(S(=O)(=O)n2cnc3cc(C)c(C)cc32)c1`, the IC50 was 11.4 µM.

For `Cc1oc2c(CN3CCOCC3)c(O)ccc2c(=O)c1-c1ccc(Br)cc1`, the IC50 was 2.83 µM.

Turning to `c1ccc(-c2noc(-c3cccc4ccccc34)n2)cc1`, the IC50 was 101 µM.

On to `CCSCC1COC(c2cccn2Cc2ccc(C)cc2)=N1` (configuration not stated), for which the IC50 was 39.4 µM.

With `O=C(Nc1nnc(-c2ccccc2Cl)o1)c1ccc(S(=O)(=O)N2CCCCCC2)cc1`, the IC50 was 0.16 µM.

For `CCN(C(=O)c1ccc(C(C)(C)C)cc1)c1nnc(Cn2nnc3ccccc32)s1`, the IC50 is 47.5 µM.

Regarding `CCn1c(C(=O)N2CCC(C(=O)NCCCSC3CCCCC3)CC2)cc2sccc21`, the IC50 is 6.22 µM.

`N#C/C(=C\C1CC=CCC1)c1nc2ccccc2[nH]1` (configuration not stated): the IC50 was 36.9 µM.

With `c1ccc(-c2nc(N3CCCCCC3)c3ccccc3n2)nc1`, the IC50 was 1.68 µM.

In the case of `CCCCCSc1nnc(-c2cc(Br)ccc2N)c(=O)[nH]1`, the IC50 was 5.1 µM.

For the compound `O=C(Cn1c(C(=O)NCc2ccco2)cc2sccc21)c1ccccc1`, the IC50 is 24.6 µM.

As for `O=C(NC1CCCCCCC1)c1ccccc1O`, the IC50 is 9.01 µM.

For `O=C(CSc1nc(O)c(C2CCCCC2)c(=O)[nH]1)Nc1ccc(Cl)cc1`, the IC50 is 8.66 µM.

`COc1ccc(CNc2nc3c(c(=O)n(Cc4ccc(F)cc4)c(=O)n3C)n2C)cc1`: the IC50 is 22.5 µM.

For `CCC(Oc1ccccc1)C(=O)Nc1ccc(-c2nnc(-c3ccco3)o2)cc1` (configuration not stated), the IC50 was 18.2 µM.

Regarding `CSCc1nnc(NC(=O)c2ccc(S(=O)(=O)N(CC(C)C)CC(C)C)cc2)o1`, the IC50 was 0.3 µM.

Consider `CCOC(=O)CCSc1nc2c(c(C(F)(F)F)c1C#N)CCC2`, for which the IC50 is 13.9 µM.

With `Cc1cccc(OCCn2c(NC(=O)c3ccco3)nc3ccccc32)c1`, the IC50 is 11 µM.

`N#CC1=C(N)SC(N)=C(C#N)C1CCC1CCCCC1`: the IC50 was 3.65 µM.

Take `Cc1cc(N2CCN(c3ccccc3)CC2)nc(-n2nc(C)cc2C)n1`: the concentration for half-maximal inhibition (IC50) is 7.6 µM.

`CCCOc1ccc(C(=O)N2CCN(c3ccc(NC(=O)CC)cc3Cl)CC2)cc1`: the IC50 is 14.6 µM.

As for `Cc1ccc(-n2c(=O)[nH]cc(C(=O)Nc3ccc4c(c3)OCCO4)c2=O)cc1C`, the IC50 is 26.9 µM.

Regarding `COC(=O)c1c(NC(=O)Cc2cccs2)sc2c1CCCC2`, the IC50 is 8.83 µM.

On to `CCn1nc(-c2ccccc2)nc2c(=O)n(C)c(=O)nc1-2`, for which the IC50 is 2.8 µM.

For `CSCCOC(=O)C1=C(C)NC(=O)CC1c1ccccc1Cl` (configuration not stated), the IC50 is 22.9 µM.

As to `Cc1ccc(Cl)cc1N1CCN(C(=O)COc2ccc(S(=O)(=O)NC(C)C)cc2)CC1`, the IC50 is 10.6 µM.

For the compound `Cc1nc2nc(COc3ccccc3)[nH]n2c(=O)c1Cc1ccccc1`, the IC50 was 1.32 µM.

Turning to `O=S(=O)(Nc1nc2ccccc2nc1N1CCN(c2ccccn2)CC1)c1ccc(Cl)cc1`, the half-maximal inhibitory concentration (IC50) is 3.16 µM.

For the compound `Cc1nn(-c2ccccc2)c2sc(-c3n[nH]c(=S)o3)cc12`, the IC50 was 4.43 µM.

Consider `CSc1ccc(S(=O)(=O)Nc2ccc(N3CCOCC3)c(Cl)c2)cc1`, for which the IC50 was 6.56 µM.

On to `COCCNc1nc(-n2nc(C)cc2C)nc2sc3c(c12)CCCC3`, for which the IC50 is 6.71 µM.

As for `CC1CCN(C(=O)c2ccc(COc3ccccc3Cl)o2)CC1`, the IC50 is 11.1 µM.

Take `CCOCCn1c(CN(Cc2ccccc2)Cc2ccccc2)nc2c1c(=O)n(C)c(=O)n2C`: the IC50 is 13.2 µM.

As to `CCCOc1ccccc1NC(=O)c1c(-c2ccccc2)noc1C`, the IC50 was 15.1 µM.

For the compound `Cc1csc(NC(=O)CSc2ncnc3c2cnn3-c2ccccc2Cl)n1`, the IC50 was 16.4 µM.

For the compound `COc1ccc(C2c3sc(=O)[nH]c3SC3C4CCC(C4)C23)cc1` (configuration not stated), the IC50 was 10 µM.

As for `CSCSC1=C(C#N)C(c2ccc(Cl)cc2)C(C(C)=O)=C(C)N1` (configuration not stated), the IC50 is 9.12 µM.

As for `CCCc1nc(SC2CCCC2)c2c(=O)n(C)c(=O)n(C)c2n1`, the IC50 is 13.6 µM.

With `O=C(Nc1nnc(-c2ccccc2)o1)c1nc2ccccc2s1`, the IC50 was 1.34 µM.

In the case of `Cc1nn(Cc2ccc(C(=O)N3c4ccc(F)cc4CCC3C)o2)c(C)c1Br` (configuration not stated), the IC50 was 9.71 µM.

Take `Cc1cccc(OCCCCc2c(C)n[nH]c2C)c1C`: the IC50 is 1.56 µM.

Consider `O=C(Nc1ccccc1N1CCCCC1)c1cccs1`, for which the IC50 is 12.8 µM.

As for `COc1cccc(N2CC(C(=O)Nc3ccc(C(=O)OC(C)C)cc3)CC2=O)c1` (configuration not stated), the IC50 is 15 µM.

Turning to `COc1ccc2[nH]c(=O)c(CN(C(=O)NC3CCCCC3)C3CCCCC3)cc2c1`, the IC50 is 19.4 µM.

`Cc1cccc(N2CCN(C(=O)C34CC5CC(CC(C5)C3)C4)CC2)c1C`: the IC50 is 19.6 µM.

On to `Cn1c(C(=O)N2CCN(c3cccc(C(F)(F)F)c3)CC2)cc2sccc21`, for which the IC50 is 15.4 µM.

Consider `CCOC(=O)C1CCN(c2nc3cc(OC)ccc3cc2C#N)CC1`, for which the IC50 is 14.9 µM.

For the compound `CCn1c(SCC(=O)Nc2nc(-c3ccc(C)cc3)cs2)nnc1-c1ccccc1O`, the IC50 was 4.11 µM.

Regarding `O=C(Nc1nc(-c2cccs2)cs1)c1ccc(Cl)s1`, the IC50 is 26.3 µM.

Take `C=C(C)COc1ccc(-c2n[nH]c(C)c2-c2ccccc2)c(O)c1`: the IC50 is 8.47 µM.

On to `O=S(=O)(Nc1nnc(-c2ccccc2)s1)c1ccc(Cl)cc1`, for which the IC50 is 3.74 µM.

Take `Oc1ccc2c(c1)oc1cc(O)ccc12`: the 50% inhibitory concentration (IC50) was 16.6 µM.

On to `CCSC1=C(C#N)C(c2ccc(Cl)cc2)C2=C(CCCC2=O)N1` (configuration not stated), for which the IC50 is 8.21 µM.

On to `O=C(c1noc2c1CCc1ccccc1-2)N1CCCc2ccccc21`, for which the IC50 is 12.2 µM.

Turning to `COc1ccc(CNC(=O)c2cc(-c3ccccc3OC)on2)cc1`, the IC50 was 56 µM.

For the compound `CC1CCCN(S(=O)(=O)c2ccc(NC(=O)Cn3nnc(-c4ccccc4F)n3)cc2)C1` (configuration not stated), the IC50 is 26.6 µM.

Regarding `O=S(=O)(Nc1cccc2cccnc12)c1ccc(S(=O)(=O)N2CCCC2)cc1`, the IC50 was 15.3 µM.

`COc1ccc(-c2nnc(NC(=O)c3ccc(S(=O)(=O)N4CCc5ccccc5C4)cc3)o2)cc1`: the IC50 is 0.22 µM.

As for `Clc1ccc(COC(Cn2ccnc2)c2ccc(Cl)cc2Cl)cc1` (configuration not stated), the IC50 is 2.27 µM.

Regarding `COc1ccc2[nH]c3c(=O)n(CCCCC(=O)N4CCCC4)c(=S)[nH]c3c2c1`, the IC50 was 0.75 µM.

`Cc1nn(-c2nc3ccccc3[nH]2)c(N)c1-c1ccccc1`: the IC50 was 59.4 µM.

For the compound `Cc1c(C(=O)N2CCc3ccccc3C2)sc2nc(-c3ccccc3)cn12`, the IC50 was 13.6 µM.

As to `O=C1CCCC2=C1C(c1cccs1)n1nc(SCc3ccccc3)nc1N2` (configuration not stated), the IC50 is 15.8 µM.

Take `C=CCn1c(SCC(=O)Nc2ccc3c(c2)CCC3)nnc1-c1cccs1`: the IC50 was 53.8 µM.

Regarding `Cc1ccc(C(C)C)c(Oc2nnnn2-c2ccccc2)c1`, the IC50 was 14.7 µM.

For the compound `COC(=O)CNS(=O)(=O)c1ccc(Cc2ccc(S(=O)(=O)NCC(=O)OC)cc2)cc1`, the IC50 is 1.29 µM.

On to `OCCN(CCO)c1nc(N2CCCCC2)c2nc(N(CCO)CCO)nc(N3CCCCC3)c2n1`, for which the IC50 is 1.38 µM.

On to `Cc1ccc(N(CC(=O)Nc2cccc(C)c2)S(=O)(=O)c2cccc3nonc23)cc1`, for which the IC50 was 37 µM.

Take `CCc1nc2ccccc2c(=O)n1NC(=O)c1c(O)c2ccccc2[nH]c1=O`: the IC50 is 5.7 µM.

As to `CC1CCCC(C)N1C(=O)CN1CCN(c2nc(-c3ccc(F)cc3)cs2)CC1` (configuration not stated), the IC50 was 12 µM.

In the case of `CCC1CCCCN1C(=O)c1cc(-c2ccc(Cl)c(Cl)c2)on1` (configuration not stated), the IC50 is 10.3 µM.

With `COc1ccc(-n2c(Cc3cccn3C)nnc2SCC(=O)Nc2ccc(C)c(Cl)c2)cc1`, the IC50 was 14.4 µM.

For `Cc1nnc(SC(=O)N2c3ccccc3Sc3ccccc32)s1`, the IC50 is 14.6 µM.

`CCOC(=O)c1c(-c2ccccc2)nnn1-c1nc(OCC)nc(N2CCCCC2)n1`: the IC50 was 20.7 µM.

Turning to `CCc1ccc2[nH]c(=O)c(C(c3nnnn3CCOC)N3CCN(c4ccc(F)cc4)CC3)cc2c1` (configuration not stated), the IC50 was 35.7 µM.

As to `CC1CN(c2nc3c(c(=O)n(Cc4ccc(Cl)c(Cl)c4)c(=O)n3C)n2C)CC(C)O1` (configuration not stated), the IC50 was 20.4 µM.

Consider `CC(=O)c1c(O)cc(C)n(Nc2nc(C)cc(C)n2)c1=O`, for which the IC50 was 13.1 µM.

In the case of `Cc1sc(NC(=O)c2ccco2)c(CN2CCN(c3ccccn3)CC2)c1C`, the IC50 is 9.55 µM.

On to `CCOC(=O)c1cccc2c1-c1ccccc1/C2=N/O`, for which the IC50 is 97.1 µM.

As for `O=C(Cn1c2c(c(-c3ccccc3)cc1=O)CCCC2)N1CCCCCC1`, the IC50 is 6.09 µM.

In the case of `Cc1cccnc1Nc1nc(-c2ccc(O)cc2O)cs1`, the IC50 is 17.8 µM.

Consider `CCc1ccccc1N(C)C(=O)CCc1nc(-c2ccc(C)cc2)no1`, for which the IC50 was 13.8 µM.

For `CCCCCc1cc(O)c2c(C)cc(=O)oc2c1`, the IC50 is 2.16 µM.

The record behind these values is PubChem BioAssay AID617 (SRMLSC, 2007).
